Results on 5 compounds are retold here after ChEMBL document CHEMBL1177862, “Novel effects of glycyrrhetinic acid on the central nervous system tumorigenic progenitor cells: induction of actin disruption and tumor cell-selective toxicity” (Eur J Med Chem, 2010).

The structures appear in SMILES notation. Counter-ions that a name gives are not always drawn.

Experiment [1] in a line: Antiproliferative activity against mouse SFME cells after 24 hrs by MTT assay. The class given is cell-based. An outline of the steps: (§1)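 Cells were kept in DME/F-12 with insulin, transferrin and EGF on fibronectin-coated dishes at 37 C in 20% O2/5% CO2. They were seeded at 1 x 10^4 cells/well and dosed at half confluency for 24 h. Cell number was read by MTT. Runs were in triplicate, repeated at least three times, as mean SD. IC50 was derived from concentration-response data.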
A general note: Formazan colour is commonly taken as a measure of viable cells.

The nature of experiment [2]: Antiproliferative activity against mouse r/m HM-SFME-1 cells after 24 hrs by MTT assay. In kind it is functional, cell-based. The gist of the method: as §1
Experiment [3] is described as follows: Induction of F-actin disruption in mouse r/m HM-SFME-1 cells assessed as disappearance of F-actin extension at IC50 after 8 hrs by confocal laser scanning microscopy. In kind it is functional, cell-based. An outline of the steps:
(§2)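 After 8 h treatment, cells were fixed in 3.7% formaldehyde/PBS and permeabilized with 0.1% Triton X-100. F-actin was labeled with rhodamine-phalloidin. Slides were mounted in anti-fade medium and imaged by confocal laser scanning or fluorescence microscopy for peripheral F-actin extensions and lamellipodia.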

A short description of experiment [4]: Down regulation of beta-actin protein expression in mouse SFME cells at IC50 after 8 hrs by Western blotting. The class given is functional, cell-based. An outline of the steps: (§3)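 They were run on SDS-PAGE, blotted to nitrocellulose and probed with mouse monoclonal anti-beta-actin, then AP-conjugated anti-mouse IgG1. GAPDH was the loading control. Bands were quantified by densitometry. Values are from at least 3 experiments, Student's t-test.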

A short description of experiment [5]: Down regulation of beta-actin protein expression in mouse r/m HM-SFME-1 cells at IC50 after 8 hrs by Western blotting. The class given is functional, cell-based. The gist of the method: as §3
In general terms: A western blot detects proteins with antibodies after separation by electrophoresis.

Experiment [6] in a line: Antiproliferative activity against mouse r/m HM-SFME-1 cells at 10 uM after 24 hrs by MTT assay. The class given is functional. An outline of the steps: as §1
Experiment [7] is described as follows: Induction of F-actin disruption in mouse SFME cells assessed as F-actin extension at IC50 after 8 hrs by confocal laser scanning microscopy. In kind it is functional, cell-based. An outline of the steps:
as §2

Usually IC50 stands for the concentration that gives 50% inhibition. For `Nc1ccn([C@@H]2O[C@H](CO)[C@@H](O)[C@@H]2O)c(=O)n1` [CYTARABINE], the figures for the IC50 in experiment [1] and in experiment [2] were 0.8 µM and 33.3 µM, respectively.

`COc1cccc2c1C(=O)c1c(O)c3c(c(O)c1C2=O)C[C@@](O)(C(=O)CO)C[C@@H]3O[C@H]1C[C@H](N)[C@H](O)[C@H](C)O1` [DOXORUBICIN HYDROCHLORIDE]: the IC50 in experiment [1] amounted to 0.8 µM; in experiment [2], 64 µM.

The inhibition is the share of the control response that was lost under treatment. Consider `CC1(C)[C@@H](O)CC[C@]2(C)[C@H]3C(=O)C=C4[C@@H]5C[C@@](C)(C(=O)O)CC[C@]5(C)CC[C@@]4(C)[C@]3(C)CC[C@@H]12` [ENOXOLONE], for which the IC50 result in experiment [3] was “Active”; in experiment [4], “Not Active”; in experiment [5], “Active”; in experiment [1], 18 µM; in experiment [2], 7.3 µM; in experiment [7] it was “Not Active”. The compound further gave an inhibition at 10 µM in experiment [6] of more than 80%.

Take `COc1cc([C@@H]2c3cc4c(cc3[C@@H](O[C@@H]3O[C@@H]5CO[C@@H](C)O[C@H]5[C@H](O)[C@H]3O)[C@H]3COC(=O)[C@H]23)OCO4)cc(OC)c1O` [ETOPOSIDE]: the IC50 is 0.5 µM in experiment [1] and 9 µM in experiment [2].

As for `O=c1[nH]cc(F)c(=O)[nH]1` [FLUOROURACIL], the IC50 in experiment [1] amounted to 3.2 µM; in experiment [2] it was 48.5 µM.
